According to PubChem BioAssay:
Active and inactive are the calls of the source.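 How the source made its calls, unless noted: active means GFP response above 150% of the DMSO level; inconclusive means fewer than 70 events counted for a yeast strain; inactive means the rest.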

Tests used:
[1] = RPL19A-GFP modulators, yeast TOR pathway, confirmation, cell-based, S. cerevisiae, flow cytometry, cherry picks, mother/daughter gates (AID 2270;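 active means GFP response below 50% of the DMSO control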); details: S. cerevisiae RPL19A-GFP strain, 3 h, at 10 µM, stronger effect = lower value, 100 = same GFP as DMSO wells
[2] = LAP4-GFP expression modulators in yeast, confirmation, cell-based, cherry picks, flow cytometry, mother/daughter gates (AID 2271;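 active means GFP response above 150% of the DMSO control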;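 further: ratio of sample to DMSO plate mean so 100% equals DMSO level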); details: S. cerevisiae LAP4-GFP strain, 3 h, at 10 µM, stronger effect = higher value, 100 means same as DMSO control
In short: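 Measured by: GFP by flow cytometry. Test system: GFP-fusion yeast strain. Input: yeast cells seeded at OD600 of 0.2. Timing: 30 °C, 3 h compound incubation, rotating. Buffer or medium: synthetic complete medium for yeast. Benchmarks: DMSO-only negative wells, rapamycin 400 ng/mL positive wells. Compound: 10 µM single dose.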

[3] = modulators of MEP2-GFP levels in yeast, confirmation, S. cerevisiae, flow cytometry GFP, cherry picks (AID 2272;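 active means GFP response above 150% of the DMSO control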;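 further: ratio of well signal to plate DMSO mean so 100% equals DMSO level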); details: S. cerevisiae MEP2-GFP strain, 3 h, at 10 µM, stronger effect = higher value
[4] = AGP1-GFP expression modulators, hit retest, confirmation, cell-based, flow cytometry, S. cerevisiae, cherry picks (AID 2273);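 further: median GFP channel fluorescence over the whole cell population gate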; details: S. cerevisiae AGP1-GFP strain, 3 h, at 10 µM
[5] = modulators of CIT2-GFP expression in yeast, confirmation, S. cerevisiae, GFP fusion, cherry picks, mother/daughter gates (AID 2274); details: S. cerevisiae CIT2-GFP strain, flow cytometry, 3 h, at 10 µM, stronger effect = higher value
[6] = measured here: daughter cell gate
[7] = measured here: mother cell gate
[8] = measured here: daughter cell gate response
[9] = measured here: mother cell gate response

SMILES | GFP response vs DMSO [1] | GFP response vs DMSO [1, 6] [%] | GFP response vs DMSO [1, 7] [%] | GFP response relative to DMSO [2] | GFP response relative to DMSO [2, 8] [%] | GFP response relative to DMSO [2, 9] [%] | GFP response vs DMSO [3] | GFP response, % of DMSO [4] | GFP response, % of DMSO [5] | GFP response, % of DMSO [5, 6] [%] | GFP response, % of DMSO [5, 7] [%]
C/C(=N\NC(=O)COc1ccccc1-c1ccccc1)c1ccccn1 | 101% (inactive) | 99.1 | 102 | 145% (inactive) | 136 | 162 | 96.6% (inactive) | 94.5% (inactive) | 102% (inactive) | 106 | 97.7
COC(=O)c1ccc2nc(Nc3nc4ccc(F)cc4s3)sc2c1 | 101% (inactive) | 101 | 102 | 81.8% (inactive) | 84.8 | 86 | 97.8% (inactive) | 97% (inactive) | 108% (inactive) | 105 | 109
Cc1ccc(N2C3=C(C(=O)CC(C)(C)C3)C(c3cn(C)nc3C)C3=C2CC(C)(C)CC3=O)cc1 | 105% (inactive) | 102 | 104 | 119% (inactive) | 122 | 117 | 131% (inactive) | 103% (inactive) | 134% (inactive) | 132 | 132
Cn1c(N2CCCC2)nc2c1c(=O)n(Cc1ccc(Cl)cc1)c(=O)n2C | 91.8% (inactive) | 84.5 | 87.5 | 126% (inactive) | 109 | 121 | 94.7% (inactive) | 98.4% (inactive) | 81.4% (inactive) | 77.5 | 76
O=C(COc1ccccc1)Nc1c2c(nn1-c1ccccc1)CS(=O)C2 (configuration not stated) | 97.1% (inactive) | 96.4 | 96.5 | 97.7% (inactive) | 99 | 96.4 | 103% (inactive) | 104% (inactive) | 98.6% (inactive) | 97.6 | 100
O=c1cc(-c2c(F)c(F)c(F)c(F)c2F)oc2c(F)c(F)c(F)c(F)c12 | 105% (inactive) | 101 | 101 | 145% (inactive) | 120 | 145 | 131% (inactive) | 113% (inactive) | 132% (inactive) | 119 | 118
CCOC(=O)Cc1csc(NC(=O)COc2ccc(N(C)S(=O)(=O)c3cccs3)cc2)n1 | 95% (inactive) | 94.9 | 92 | 102% (inactive) | 101 | 98.3 | 105% (inactive) | 96.6% (inactive) | 95.5% (inactive) | 97.2 | 95
COc1ccc(-c2nc(-c3ccccc3OC)no2)cc1OC | 100% (inactive) | 98.8 | 98.6 | 102% (inactive) | 99.1 | 104 | 105% (inactive) | 91.8% (inactive) | 94.4% (inactive) | 95.6 | 93.2
O=C(CCc1nc(-c2ccccc2)no1)Nc1cc(C(F)(F)F)ccc1Cl | 105% (inactive) | 105 | 103 | 91.9% (inactive) | 91 | 92 | 105% (inactive) | 102% (inactive) | 112% (inactive) | 108 | 110
O=C(Nc1ccc(F)cc1)C1CCCN(c2cnccn2)C1 (configuration not stated) | 102% (inactive) | 101 | 102 | 99.5% (inactive) | 99.1 | 100 | 96.8% (inactive) | 105% (inactive) | 102% (inactive) | 99.2 | 103
CN(c1ccccc1)S(=O)(=O)c1ccc(C(=O)Nc2nnc(-c3ccc(F)cc3)o2)cc1 | 99.1% (inactive) | 102 | 98.6 | 122% (inactive) | 128 | 120 | 149% (inactive) | 106% (inactive) | 131% (inactive) | 133 | 128
Cc1cccc(CS(=O)(=O)c2ncc(Cl)c(C(=O)Nc3c(C)cccc3C)n2)c1 | 106% (inactive) | 98.6 | 107 | 106% (inactive) | 101 | 107 | 105% (inactive) | 99.4% (inactive) | 100% (inactive) | 97.4 | 101
CCN(Cc1ccccc1)S(=O)(=O)c1ccc(C(=O)Nc2nnc(-c3ccccc3OC)o2)cc1 | 98.4% (inactive) | 98.6 | 98.4 | 94.1% (inactive) | 92.8 | 94 | 102% (inactive) | 96.4% (inactive) | 98.3% (inactive) | 97.2 | 99.7
CC(C)c1nnc(SCC(=O)N2CCc3ccccc32)n1C | 102% (inactive) | 101 | 101 | 96.2% (inactive) | 95.6 | 99.3 | 102% (inactive) | 97.6% (inactive) | 97.8% (inactive) | 98.1 | 96.6
COc1cccc2c1Oc1ncccc1N(C(=O)CCC(=O)NCc1ccc(C)cc1)C2 | 101% (inactive) | 100 | 103 | 95.7% (inactive) | 94.2 | 96.2 | 99% (inactive) | 106% (inactive) | 98.8% (inactive) | 99.2 | 98.1
O=C(COC(=O)C1CCN(c2ccc(C(F)(F)F)cn2)CC1)Nc1cccc(F)c1 | 95% (inactive) | 94.6 | 96.1 | 102% (inactive) | 102 | 100 | 96.2% (inactive) | 97.2% (inactive) | 104% (inactive) | 108 | 102
CN1CCN(/N=C/c2c3ccccc3c(Cl)c3ccccc23)CC1 | 94.9% (inactive) | 95 | 94 | 105% (inactive) | 101 | 101 | 105% (inactive) | 99.8% (inactive) | 101% (inactive) | 102 | 95.7
Cc1c(Cc2ccccc2)c(NCCN(C)C)n2c(nc3ccccc32)c1C#N | 116% (inactive) | 45.5 | 99 | 249% (active) | 167 | 218 | 187% (active) | 143% (inactive) | 116% (inactive) | 135 | 92.8
COC(=O)c1ccc(NC(=O)c2nc(S(=O)(=O)Cc3cccc(C)c3)ncc2Cl)cc1 | 98.4% (inactive) | 96.1 | 98.7 | 103% (inactive) | 102 | 106 | 100% (inactive) | 95.7% (inactive) | 88.7% (inactive) | 88.3 | 86.9
O=c1c2c(-c3ccc(Cl)cc3)csc2ncn1/N=C/c1cccc([N+](=O)[O-])c1O | 99.3% (inactive) | 99.3 | 98.6 | 97.7% (inactive) | 95 | 99.5 | 99.5% (inactive) | 96.2% (inactive) | 99.3% (inactive) | 98.3 | 98
COc1ccccc1C(=O)N1CCN(c2cccc(Cl)c2)CC1 | 97.2% (inactive) | 98.9 | 95.8 | 102% (inactive) | 102 | 99.3 | 100% (inactive) | 95.6% (inactive) | 96.9% (inactive) | 99.1 | 95
COc1ccc(CCNC2=C(Cl)C(=O)N(CCc3ccc(OC)c(OC)c3)C2=O)cc1OC | 99.1% (inactive) | 98.5 | 99.3 | 100% (inactive) | 99.3 | 100 | 108% (inactive) | 101% (inactive) | 95% (inactive) | 98.3 | 93.3
COc1cc(NC(=O)c2ccc(F)cc2)ccc1NC(=O)c1cc2ccccc2o1 | 98% (inactive) | 99.1 | 94.3 | 96.1% (inactive) | 96.6 | 96.2 | 101% (inactive) | 102% (inactive) | 94.7% (inactive) | 96.8 | 94.7
O=C(Nc1ccccc1)c1c(F)cccc1F | 103% (inactive) | 103 | 103 | 97% (inactive) | 97.5 | 96.2 | 105% (inactive) | 102% (inactive) | 106% (inactive) | 103 | 107
COc1ccc(-c2sc(C(=O)c3ccc(Cl)cc3Cl)cc2CC(=O)O)cc1 | 96% (inactive) | 95.9 | 95.8 | 130% (inactive) | 127 | 131 | 122% (inactive) | 101% (inactive) | 104% (inactive) | 105 | 104
O=[N+]([O-])c1ncccc1OCc1ccc(-c2ccccc2)cc1 | 101% (inactive) | 99.6 | 98.8 | 135% (inactive) | 138 | 131 | 160% (inactive) | 104% (inactive) | 123% (inactive) | 126 | 114
Fc1ccc(/C=N/Nc2nc(-c3cccnc3)nc3ccccc23)cc1 | 94.5% (inactive) | 92.5 | 95 | 107% (inactive) | 105 | 111 | 102% (inactive) | 94.6% (inactive) | 93.9% (inactive) | 96.5 | 91.2
